# Activity calls are given as the source filed them. The rule behind the calls is not given here.
# Columns and labels:
# Calvarial osteoblast [1] = assay: Induction of osteogenesis in BALB/c mouse calvarial osteoblast cells using PNPP as substrate assessed as increase in ALP activity at 0.1 to 10 nM measured after 48 hrs by spectrophotometry; format: functional, cell-based; conditions: Calvaria, dose 0.1-10 nM
# Method in brief: (§1)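 Neonatal BALB/c calvarial osteoblasts, 2 × 10³ cells per well, adhered 24 h, then exposed to compounds (1 pM to 1 μM range) in osteoblast differentiation medium for 48 h. Cells frozen overnight at −80 or −20 °C, thawed at 37 °C to expose ectoenzyme; p-nitrophenyl phosphate added and ALP activity read at 405 nm. Untreated cells as control.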
# [2] = Induction of osteogenesis in BALB/c mouse MSC cells assessed as increase in mineral nodule formation at 0.1 nM treated for 21 days with compound refreshment for every 48 hrs by Alizarin red S staining based analysis relative to control; format: functional; conditions: time 21 day
# Method in brief: (§2)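 Bone marrow cells were flushed from the long bones of 6–8-week-old BALB/c mice and seeded at 2 × 10⁶ per well. Medium: 10% FBS, 100 nM dexamethasone, 50 μg mL⁻¹ ascorbic acid and 10 mM β-glycerophosphate. Compound and medium were renewed every 48 h for 21 days. Cells were fixed in 4% paraformaldehyde and stained with Alizarin red (pH 4.2). Stain was eluted with 10% cetylpyridinium chloride for 1 h and read at 595 nm versus control.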
# Calvarial osteoblast [3] = assay: Cytotoxicity in BALB/c mouse calvarial osteoblast cells at 0.001 to 1000 nM incubated for 48 hrs by MTT assay; format: toxicity, cell-based, Calvaria; conditions: 1 µM, dose 0.001-1000 nM
# Method in brief: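 Primary calvarial osteoblasts from 1–2 day old BALB/c pups (collagenase/dispase digests, α-MEM with 10% FBS) seeded at 2 × 10³ per well. MTT added for 4 h at 37 °C, formazan dissolved in DMSO, absorbance read at 570 nm.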
# Calvarial osteoblast [4] = assay: Induction of cell proliferation of BALB/c mouse calvarial osteoblast cells at 0.001 nM incubated for 48 hrs by MTT assay relative to control; format: functional, Calvaria
# Method in brief: (§3)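 Primary calvarial osteoblasts from 1–2-day-old neonatal BALB/c pups, released by dispase/collagenase digestion and grown in α-MEM with 10% FBS. Seeded at 2 × 10³ cells per well, treated after 24 h for 48 h in α-MEM with 5% FBS, 10 mM β-glycerophosphate and 50 μg mL⁻¹ ascorbic acid. MTT added for 4 h at 37 °C, formazan dissolved in DMSO, absorbance read at 570 nm versus untreated cells.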
# Calvarial osteoblast [5] = assay: Induction of cell proliferation of BALB/c mouse calvarial osteoblast cells at 0.1 nM incubated for 48 hrs by MTT assay relative to control; format: functional, Calvaria; method in brief: as §3
# [6] = Induction of osteogenesis in BALB/c mouse MSC cells assessed as increase in mineral nodule formation at 0.001 nM treated for 21 days with compound refreshment for every 48 hrs by Alizarin red S staining based analysis relative to control; format: functional; conditions: time 21 day; method in brief: as §2
# Calvarial osteoblast [7] = assay: Induction of osteogenesis in BALB/c mouse calvarial osteoblast cells using PNPP as substrate assessed as increase in ALP activity at 0.001 to 10 nM measured after 48 hrs by spectrophotometry; format: functional, cell-based; conditions: Calvaria, dose 0.001-10 nM; method in brief: as §1
Structure (SMILES),Activity (Calvarial osteoblast [1]),Activity [2] [%],Activity (Calvarial osteoblast [3]),Activity (Calvarial osteoblast [4]) [%],Activity (Calvarial osteoblast [5]) [%],Activity [6] [%],Activity (Calvarial osteoblast [7])
CCCCCC(=O)Nc1nc(-c2ccc(Cl)cc2)c(Cl)c(-c2cc(OC)c(OC)cc2OC)n1,Active,~27,Non-Toxic,~18,,,
CCCCCC(=O)Nc1nc(-c2ccc(Br)cc2)cc(-c2cc(OC)c(OC)cc2OC)n1,,~25,Non-Toxic,~22,~25,~24,Active
COc1cc(OC)c(-c2nc(N)nc(-c3ccc(Cl)cc3)c2Cl)cc1OC,Active,~26,Non-Toxic,,~29,,
